Bioassay records from PubChem BioAssay.
In the library only some 3.1% were active in any assay of this set; here they are far more common.
OX1R antag-1: OX1R (HCRTR1) antagonists, primary screen, fluorescence, CHO/OX1R cells, Fluo-8 calcium, orexin A; Fluo-8 calcium fluorescence; inhibition, % at 5 µM; 330,000 compounds, 0.43% hits;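 active means inhibition above its plate's threshold, mean inhibition of all tested compounds on the plate plus 3 SD, cut at about 37% in these data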;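 further: 0% = orexin A challenge wells and 100% = SB-334867-A antagonist wells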
Target sequence (O43613 whole entry, looked up): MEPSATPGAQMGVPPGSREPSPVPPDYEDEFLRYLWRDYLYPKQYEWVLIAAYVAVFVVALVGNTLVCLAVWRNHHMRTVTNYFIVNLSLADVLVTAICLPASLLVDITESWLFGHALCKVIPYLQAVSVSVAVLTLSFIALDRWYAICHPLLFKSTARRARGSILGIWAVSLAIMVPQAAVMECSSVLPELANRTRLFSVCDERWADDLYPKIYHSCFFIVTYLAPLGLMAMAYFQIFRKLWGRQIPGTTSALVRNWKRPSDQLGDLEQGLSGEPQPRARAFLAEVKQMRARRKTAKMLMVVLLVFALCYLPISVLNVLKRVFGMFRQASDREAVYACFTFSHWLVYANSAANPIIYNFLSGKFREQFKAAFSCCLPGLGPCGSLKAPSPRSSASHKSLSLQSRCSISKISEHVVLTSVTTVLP
OX1R antag-2: antagonists of human orexin 1 receptor (OX1R) | Orexin/Hypocretin receptor type 1 (Homo sapiens), O43613 | OX1R-expressing cells, FRET antagonist read-out | inhibition, % at 6.6 µM | 330,000 compounds, 1.8% hits | AID 485270, 2010; in the data active means inhibition mostly above about 38%, no sharp cut-off; inactive means mostly below about 40%;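 further: 0% = agonist challenge alone and 100% = reference antagonist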
GalR3 antagonist: GalR3 antagonists in HEK293 cells, primary screen, cell-based, fluorescence readout | HEK293 GalR3-CNG cAMP membrane potential fluorescence; galR3 body fused to GalR1 C-terminus | inhibition, % at 3 µM | 360,000 compounds, 0.44% hits | AID 651719, 2012 | Galanin receptor type 3 (Homo sapiens), O60755;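 active means inhibition above the screen-wide average plus 3 SD, cut at about 13% in these data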;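 further: forskolin and galanin both at EC90 stimulate the cells; cAMP rise reported by CNG channel membrane potential dye signal; 0% = forskolin plus galanin with DMSO and 100% = forskolin alone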
Target sequence (O60755 1-299 limits assumed): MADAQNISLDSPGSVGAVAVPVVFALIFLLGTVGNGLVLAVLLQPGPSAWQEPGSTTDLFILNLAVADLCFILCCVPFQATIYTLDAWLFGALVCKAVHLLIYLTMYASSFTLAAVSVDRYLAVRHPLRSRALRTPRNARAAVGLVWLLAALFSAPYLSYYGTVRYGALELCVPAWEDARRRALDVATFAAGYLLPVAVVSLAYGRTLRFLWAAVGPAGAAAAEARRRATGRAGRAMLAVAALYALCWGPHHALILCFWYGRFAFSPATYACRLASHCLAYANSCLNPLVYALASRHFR
CHO parental Ca: ATP-evoked calcium signal inhibitors, parental CHO, primary screen, counter-screen for OX1R antagonist project, cell-based, fluorescence, Fluo-8 calcium dye | parental CHO-K1, ATP-induced calcium, Fluo-8 fluorescence | inhibition, % at 5.6 µM | 330,000 compounds, 0.63% hits | AID 463079, 2010;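 active means inhibition above that plate's mean sample inhibition plus 3 SD, cut at about 26% in these data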;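 further: 0% = ATP-challenged DMSO wells and 100% = DMSO wells without ATP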
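Assay system – parental CHO cells · Reagent – ATP stimulus · Detection – intracellular calcium via Fluo-8 no-wash fluorescent dye · Evaluation – percent inhibition of ATP-evoked calcium rise, normalized to controls · Controls – ATP wells versus no-ATP DMSO wells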
GPR7 antag: GPR7 receptor antagonists, primary screen, cell-based, fluorescence, single concentration. GPR7-expressing cells, fluorescence antagonist assay. inhibition, % at 4.4 µM. 290,000 compounds, 1.1% hits. AID 1861, 2009; in the data active means inhibition above about 16%, passing the limit was not always enough;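 further: cells stimulated with the agonist NPW; 0% = agonist with vehicle and 100% = vehicle without agonist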
An asterisk follows results filed as active; . = not tested or not shown.

SMILES | OX1R antag-1 | OX1R antag-2 | GalR3 antagonist | CHO parental Ca | GPR7 antag
CCCC(=O)N(Cc1cc2cccc(C)c2[nH]c1=O)c1ccccc1OC | -3.3 | 14.6 | 1.4 | -16.1 | 20.7*
COC(=O)c1cc(C(=O)NNC(=O)c2ccc3c(c2)OCO3)cc([N+](=O)[O-])c1 | -21.6 | 54.2* | -5.2 | -11.5 | .
COc1cc(/C=C2\NC(=S)N(C)C2=O)ccc1O | 2.1 | 20.4 | 2.5 | -5.7 | 6.2
Cc1ccc(S(=O)(=O)NCCNc2ccc(Br)c(C)c2)cc1 | 25.1 | 12.9 | -3.7 | 37.4* | .
CC(=O)CSc1ccc(-c2nc3cc(C)c(C)cc3[nH]2)cn1 | -19.7 | 40.2 | -4.6 | -13.3 | -2.3
O=C(CNS(=O)(=O)c1ccc(Br)s1)NCc1ccccc1 | -30.0 | -3.3 | -9.6 | -19.3 | -1.6
CCCCc1c(-c2ccccc2OC)ncn1C(C)c1ccccc1 (stereo not given) | . | . | -10.8 | . | .
CS(=O)(=O)c1cc([N+](=O)[O-])c(Sc2nc3ccccc3[nH]2)c([N+](=O)[O-])c1 | 22.3 | 39.0* | -5.5 | 31.5* | -15.2
C(=C\c1ccc2ccccc2n1)/c1ccccc1 | -15.3 | -0.8 | -1.4 | -28.5 | -4.5
CC(C)C(NC(=O)CCNC(=O)c1ccc(C(C)(C)C)cc1)c1nc2ccccc2[nH]1 (stereo not given) | 12.8 | 8.3 | 2.8 | -31.0 | .
Cc1ccccc1NC(=O)C1(NC(=O)c2cccc(N3C(=O)CSC3c3ccccc3)c2)CCCCC1 (stereo not given) | -33.6 | 13.1 | -4.4 | -36.2 | 20.3*
CCn1c(COC(=O)CNC(=O)c2cc(OC)c(OC)c(OC)c2)nc2cc(S(=O)(=O)N(C)C)ccc21 | -0.1 | 2.7 | -3.5 | 12.7 | .
O=C(COC(=O)c1ccc([N+](=O)[O-])s1)c1ccc[nH]1 | 15.8 | 60.7* | -6.5 | -6.8 | .
OCCNc1ncnc2c1c(-c1ccccc1)c(-c1ccccc1)n2Cc1ccco1 | -22.0 | 29.2 | -3.9 | -18.7 | 0.3
Cc1cc(S(=O)(=O)Nc2ccc3cn[nH]c3c2)c(C)cc1Cl | 6.8 | 27.7 | -7.7 | 40.3* | -10.7
O=C1C(Cl)=C(NS(=O)(=O)c2ccc([N+](=O)[O-])cc2)C(=O)c2ccccc21 | -0.2 | 44.7* | -0.4 | 11.6 | 3.2
CN(CC(=O)Nc1ccc(Cl)c(Cl)c1)C(=O)C1CCCC1 | -3.8 | 8.3 | -1.9 | -15.0 | .
O=C1CN(C(=O)COC(=O)c2ccc([N+](=O)[O-])o2)c2ccccc2N1 | -19.8 | 34.2* | -6.6 | -6.3 | .
CC1Cc2ccccc2N1C(=O)COC(=O)c1ccc([N+](=O)[O-])o1 (stereo not given) | 4.9 | 39.6* | -0.2 | -5.3 | .
O=C(COC(=O)c1ccccc1Br)Nc1cccnc1Cl | -3.5 | 3.7 | -1.9 | -14.0 | .
C/C(=N\NC1=NCCN1)c1ccccc1 | 1.4 | 1.1 | -6.7 | -0.7 | -17.5
CCN(CC(O)CON=C1c2ccccc2-c2ccccc21)S(=O)(=O)c1ccc(C)cc1 (stereo not given) | 25.7 | 72.7* | -4.0 | -20.4 | -16.4
COCC(=O)N1C[C@H]2CON(C)[C@H]2C[C@H]1c1cccc(-c2ccccc2)c1 | . | . | -3.8 | . | .
CCOc1ccccc1OCC(=O)OCC(=O)c1c(N)n(CC(C)C)c(=O)n(C)c1=O | 34.6 | 15.2 | -0.5 | 2.5 | .
CCOc1ccc(CCNC(=O)CS(=O)Cc2nc(-c3ccccc3C)oc2C)cc1OCC (stereo not given) | 16.0 | 56.9* | 7.3 | -24.7 | -1.0
SMILES | OX1R antag-1 | OX1R antag-2 | GalR3 antagonist | CHO parental Ca | GPR7 antag
Cn1c(CBr)c(C(=O)c2ccc([N+](=O)[O-])cc2)c(=O)n(C)c1=O | -16.1 | 51.3* | 2.8 | -4.7 | -13.4
COC(=O)C1=C(C)N(C)C(=NCC2CC2)NC1c1ccc(F)cc1 (stereo not given) | . | . | -7.2 | . | .
COc1ccccc1NS(=O)(=O)c1ccc(C(=O)N2CCCCCCC2)cc1 | 13.1 | 26.1* | -1.4 | -3.6 | .
C[C@@H]1NC(=O)[C@H](CCC(N)=O)NC(=O)c2cc([N+](=O)[O-])cc(I)c2NCCC[C@@H](C(N)=O)NC1=O | 0.2 | 60.9* | -5.4 | 1.5 | -9.8
COC(=O)C1=C(C)N(C)C(=NCc2ccc3c(c2)OCO3)NC1c1ccccc1 (stereo not given) | . | . | -6.6 | . | .
CC(C)(C)c1ccc(C#C[C@@H]2C=C[C@H]3OC(=O)CC/C=C/CCC(=O)OC[C@H]3O2)cc1 | . | . | -1.6 | . | .
O=C(Cn1cnc2c(NCc3ccccc3)ncnc21)NCCc1cc2ccccc2[nH]1 | 13.2 | 34.1* | -5.6 | -2.2 | .
Cc1ccc(-c2nc(N3CCOCC3)sc2C(=O)N2CCCCC2)cc1 | -9.1 | 18.2 | -3.3 | -30.9 | 24.7*
OCCCc1nc2n(n1)C(c1cccs1)C=C(c1ccc(Br)cc1)N2 (stereo not given) | 29.9 | 17.4 | . | 38.7* | 9.0
CCC(C)NC(=O)COC(=O)c1cccnc1Nc1ccccc1F (stereo not given) | -5.6 | 61.5* | -0.3 | -15.7 | 0.1
COc1ccc(OC)c(S(=O)(=O)NCC2CCN(C(=O)C(=O)c3cccs3)CC2)c1 | . | . | -6.4 | . | .
CC(C)C1/C(=N/O)CC(c2ccccc2)NC1c1ccccc1 (stereo not given) | -10.9 | 2.8 | -3.8 | -9.3 | 20.9*
CN(Cc1ccccc1)S(=O)(=O)c1ccc(NS(=O)(=O)Cc2ccccc2)cc1 | 41.9* | 43.5* | -1.7 | 40.3* | 10.7
COc1ccc(S(=O)(=O)N(C)C[C@H]2Oc3ccc(NC(=O)Cc4cn(C)c5ccccc45)cc3C(=O)N([C@@H](C)CO)C[C@@H]2C)cc1 | -13.1 | 3.8 | -8.3 | -16.5 | .
O=C1c2ccccc2-c2nc3ccccc3cc21 | -2.9 | 58.5* | -8.8 | -2.9 | -1.4
COc1ccc(-c2cc(C(=O)NCCN3CCOCC3)no2)cc1OC | -9.5 | 16.9 | -6.0 | -12.2 | -4.8
C=CC[C@H](CC(=O)NCCO)C(=O)N[C@H](COC(=O)[C@@H](CC=C)Cc1ccc(F)cc1)Cc1ccccc1 | -10.3 | 4.5 | -3.5 | -21.8 | .
CCC(C)c1ccc(C(C)NC(=S)NCc2ccc(F)cc2)cc1 (stereo not given) | 9.2 | 13.7 | -3.8 | 18.3 | -10.4
O=c1c(-c2ccccc2)c(O)nc2ccccn12 | 2.5 | 7.4 | -0.1 | 3.9 | 18.7*
CC(C)(C)c1cc(OC(=O)C2CCCC2)ccc1O | 10.4 | 5.6 | -10.2 | 27.9 | -1.9
COC(=O)C1=C(C)N(Cc2cccc(C(F)(F)F)c2)C(=NCc2cc(OC)c(OC)c(OC)c2)NC1c1ccc(F)cc1 (stereo not given) | . | . | -7.9 | . | .
CNC(=O)COC(=O)c1ccccc1NC(=O)c1ccco1 | -5.0 | 26.6 | -6.9 | -14.0 | -10.3
Oc1c(I)cc(Cl)c2cccnc12 | 48.8* | 61.4* | -0.4 | 41.2* | -5.4
O=C(Nc1ccc(F)cc1F)c1ccccc1NC(=O)C1CC=CCC1C(=O)O (stereo not given) | -15.0 | 7.2 | -0.1 | -1.0 | -7.7
